Assay results published in ChEMBL document CHEMBL3763100, “Structure-guided design of new indoles as negative allosteric modulators (NAMs) of N-methyl-D-aspartate receptor (NMDAR) containing GluN2B subunit” (Bioorg Med Chem, 2016).
Calls of active or inactive are those of the source. No cut-off for these calls is given here.

Key:
Mus musculus = assay: Anticonvulsant activity in DBA/2 mouse assessed as prevention of audiogenic seizures at 100 umol/kg, ip administered 30 mins prior to testing; type: functional, organism-based
In short: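 DBA/2 mice genetically prone to sound-induced seizures (8-12 g, 22-25 days old), groups of 10 of either sex. Dosed ip in fresh 50% DMSO/50% sterile saline, or vehicle alone. After 30 min, 60 s habituation under a dome, then auditory stimulus (12-16 kHz, 109 dB) for 60 s or until tonic extension. Latency to and incidence of wild running, clonus, tonic phases were scored; incidence compared by Fisher's exact test.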

[1] = target: Glutamate receptor ionotropic, NMDA 2B (Rattus norvegicus, UniProt Q00960); assay: Displacement of [3H]ifenprodil from Wistar rat cerebral cortex GluN2B receptor after 120 mins; type: tissue-based
[2] = target: Glutamate receptor ionotropic, NMDA 2B (Rattus norvegicus) (UniProt Q00960); assay: Displacement of [3H]ifenprodil from Wistar rat cerebral cortex GluN2B receptor at 0.1 uM after 120 mins relative to control; type: tissue-based
In short: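 Male Wistar-derived rat cerebral cortex membranes (175 ± 25 g rats) in Tris-HCl pH 7.4. […] Filtration, washing and counting followed. Test compounds were run at three concentrations in duplicate, with 0.1 μM used for % inhibition.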

[3] = target: Glutamate receptor ionotropic, NMDA 2B (Rattus norvegicus) (UniProt Q00960); assay: Displacement of [3H]ifenprodil from Wistar rat cerebral cortex GluN2B receptor at 0.1 uM relative to control

Glutamate receptor ionotropic, NMDA 2B (Rattus norvegicus), sequence (Q00960 27-1482 limits assumed): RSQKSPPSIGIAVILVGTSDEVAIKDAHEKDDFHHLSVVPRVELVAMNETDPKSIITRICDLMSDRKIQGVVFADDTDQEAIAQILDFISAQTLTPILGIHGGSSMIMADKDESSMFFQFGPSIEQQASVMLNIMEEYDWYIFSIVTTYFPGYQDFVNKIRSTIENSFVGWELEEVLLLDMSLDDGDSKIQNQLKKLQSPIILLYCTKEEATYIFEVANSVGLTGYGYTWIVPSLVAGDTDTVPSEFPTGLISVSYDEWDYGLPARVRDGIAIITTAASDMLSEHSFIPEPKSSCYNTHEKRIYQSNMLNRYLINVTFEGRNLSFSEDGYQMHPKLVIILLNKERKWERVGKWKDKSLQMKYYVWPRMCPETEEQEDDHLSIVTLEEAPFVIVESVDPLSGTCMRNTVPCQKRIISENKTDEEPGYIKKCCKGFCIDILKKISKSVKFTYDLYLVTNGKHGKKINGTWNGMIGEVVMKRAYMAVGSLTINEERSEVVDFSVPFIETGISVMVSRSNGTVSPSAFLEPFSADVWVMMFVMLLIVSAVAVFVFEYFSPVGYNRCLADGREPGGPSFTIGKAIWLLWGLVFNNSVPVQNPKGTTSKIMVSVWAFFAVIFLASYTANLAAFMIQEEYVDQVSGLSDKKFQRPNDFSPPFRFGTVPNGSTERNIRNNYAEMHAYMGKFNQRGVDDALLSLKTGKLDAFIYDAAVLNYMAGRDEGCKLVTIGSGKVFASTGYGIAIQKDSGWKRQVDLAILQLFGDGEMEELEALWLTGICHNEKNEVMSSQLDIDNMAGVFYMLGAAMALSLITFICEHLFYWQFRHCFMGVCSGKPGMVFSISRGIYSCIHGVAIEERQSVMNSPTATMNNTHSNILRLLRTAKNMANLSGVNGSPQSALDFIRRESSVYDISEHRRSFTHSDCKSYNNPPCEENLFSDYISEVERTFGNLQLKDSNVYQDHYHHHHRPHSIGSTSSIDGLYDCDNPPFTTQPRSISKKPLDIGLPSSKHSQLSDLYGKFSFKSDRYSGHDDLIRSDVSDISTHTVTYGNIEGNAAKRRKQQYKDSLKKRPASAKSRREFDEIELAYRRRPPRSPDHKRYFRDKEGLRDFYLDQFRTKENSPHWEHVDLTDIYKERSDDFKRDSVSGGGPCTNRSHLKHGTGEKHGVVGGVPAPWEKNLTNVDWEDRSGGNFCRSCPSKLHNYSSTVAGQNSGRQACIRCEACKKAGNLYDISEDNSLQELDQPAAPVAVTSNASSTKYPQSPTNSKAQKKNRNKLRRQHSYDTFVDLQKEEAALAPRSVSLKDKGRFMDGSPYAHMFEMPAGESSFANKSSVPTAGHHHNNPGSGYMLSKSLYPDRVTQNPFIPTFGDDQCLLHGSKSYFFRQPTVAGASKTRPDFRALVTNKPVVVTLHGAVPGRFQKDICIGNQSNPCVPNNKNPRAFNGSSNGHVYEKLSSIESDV
Glutamate receptor ionotropic, NMDA 2B, sequence (Q00960 whole entry): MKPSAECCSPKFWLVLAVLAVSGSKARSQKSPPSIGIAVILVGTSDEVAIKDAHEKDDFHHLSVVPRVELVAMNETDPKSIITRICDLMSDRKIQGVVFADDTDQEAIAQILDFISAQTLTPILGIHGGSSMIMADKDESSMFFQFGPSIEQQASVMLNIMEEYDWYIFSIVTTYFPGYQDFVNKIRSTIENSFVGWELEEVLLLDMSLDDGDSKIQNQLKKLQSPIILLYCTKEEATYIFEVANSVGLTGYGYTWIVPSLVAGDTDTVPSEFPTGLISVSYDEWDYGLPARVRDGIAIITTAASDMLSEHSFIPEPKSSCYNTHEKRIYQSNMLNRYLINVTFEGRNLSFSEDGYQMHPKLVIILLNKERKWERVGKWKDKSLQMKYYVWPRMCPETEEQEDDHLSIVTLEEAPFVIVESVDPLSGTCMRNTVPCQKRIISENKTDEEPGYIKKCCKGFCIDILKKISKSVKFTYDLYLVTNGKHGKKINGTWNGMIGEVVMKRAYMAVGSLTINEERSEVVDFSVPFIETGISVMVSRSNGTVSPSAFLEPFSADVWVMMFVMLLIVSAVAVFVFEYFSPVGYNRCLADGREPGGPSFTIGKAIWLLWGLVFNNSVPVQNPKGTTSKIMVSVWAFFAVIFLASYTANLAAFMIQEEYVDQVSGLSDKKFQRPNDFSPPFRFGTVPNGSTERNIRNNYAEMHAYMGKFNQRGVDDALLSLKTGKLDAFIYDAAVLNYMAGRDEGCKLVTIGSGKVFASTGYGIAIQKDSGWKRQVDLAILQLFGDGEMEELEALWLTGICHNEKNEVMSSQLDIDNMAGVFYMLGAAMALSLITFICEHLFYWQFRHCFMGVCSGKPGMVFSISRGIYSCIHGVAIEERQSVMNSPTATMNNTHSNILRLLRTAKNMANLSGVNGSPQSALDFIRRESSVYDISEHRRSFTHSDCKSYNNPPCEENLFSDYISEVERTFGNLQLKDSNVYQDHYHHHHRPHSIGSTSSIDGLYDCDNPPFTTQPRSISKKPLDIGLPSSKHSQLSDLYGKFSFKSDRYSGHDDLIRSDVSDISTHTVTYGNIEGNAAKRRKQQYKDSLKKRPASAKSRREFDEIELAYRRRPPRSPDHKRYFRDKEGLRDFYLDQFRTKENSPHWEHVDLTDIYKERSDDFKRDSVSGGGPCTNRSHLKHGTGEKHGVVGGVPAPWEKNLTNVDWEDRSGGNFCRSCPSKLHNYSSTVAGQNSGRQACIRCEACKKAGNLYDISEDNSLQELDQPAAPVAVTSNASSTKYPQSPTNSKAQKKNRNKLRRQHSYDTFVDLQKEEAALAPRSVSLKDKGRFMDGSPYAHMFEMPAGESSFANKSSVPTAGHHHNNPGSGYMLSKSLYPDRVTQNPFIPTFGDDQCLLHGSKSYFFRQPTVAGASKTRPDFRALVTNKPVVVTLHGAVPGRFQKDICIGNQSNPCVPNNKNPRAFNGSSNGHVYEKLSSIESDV

Row | Structure (SMILES) | Activity (Mus musculus) | IC50 [1] [nM] | inhibition [2] [%] | inhibition [3] [%]
1 | CCc1ccc(CC2CCN(CC(=O)c3c[nH]c4ccc(O)cc34)CC2)cc1 | inactive | 71 | 75 | 
2 | O=C(Cc1c[nH]c2ccc(O)cc12)N1CCC(Cc2ccc(F)cc2)CC1 |  |  | 19 | 
3 | Cc1ccc(CC2CCN(CC(=O)c3c[nH]c4ccc(O)cc34)CC2)cc1C |  | 3330 | < 5 | 
4 | O=C(CN1CCC(Cc2ccccc2)CC1)c1c[nH]c2ccc(O)cc12 |  |  |  | 75
5 | Oc1ccc2[nH]cc(CCN3CCC(Cc4ccccc4)CC3)c2c1 |  |  | 42 | 
6 | Cc1ccc(CC2CCN(CC(=O)c3c[nH]c4ccc(O)cc34)CC2)cc1 | inactive | 83 | 66 | 
7 | O=C(Cc1c[nH]c2ccc(O)cc12)N1CCC(Cc2ccccc2)CC1 |  |  | 5 | 
8 | O=C(CN1CCC(Oc2ccccc2)CC1)c1c[nH]c2ccc(O)cc12 |  |  | 9 | 
9 | COc1ccc(CC2CCN(CC(=O)c3c[nH]c4ccc(O)cc34)CC2)cc1 |  | 1280 | 16 | 
